Reference: ChEMBL document CHEMBL1149157, “Synthesis and structure-activity relationship of novel antitumoral platinum xanthate complexes” (J Med Chem, 2004)
pIC50: −log10 of the molar value.

Legend:
Assay type in all cases: functional, cell-based, Homo sapiens
Calu-6 [1] = test: Cytotoxic activity was determined in vitro in Calu-6 cell line culture at pH 7.4
Procedure, shortened: (§1)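 Plated at 2×10^6 cells/plate. After one day, medium was replaced with pH 7.4 medium (2.2 g NaHCO3/L) and equilibrated under 5% CO2. Cells got 2 h at 37°C, in quadruplicate, of a 1:2 series 50–0.8 µg/mL (acetone ≤5%), then drug-free pH 7.4 medium for 24–96 h until controls were confluent. Fixed with 3% formaldehyde, stained with 1% crystal violet, A550. IC50 from dose–response curves; mean of four assays ± SD.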

Calu-6 [2] = test: Cytotoxic activity was determined in vitro in Calu-6 cell line culture at pH 6.8
Procedure, shortened: (§2)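 Seeded at 2×10^6 cells/plate. Next day, switched to pH 6.8 medium (1.3 g NaHCO3/L, serum acidified with 1 N HCl) and equilibrated in 5% CO2. Exposed for 2 h at 37°C in quadruplicate to 50–0.8 µg/mL (1:2 series; acetone ≤5%), then given drug-free pH 7.4 medium until controls were confluent. Read by formaldehyde fixation and crystal violet at 550 nm. IC50 from dose–response curves, mean of four assays ± SD.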

KB [3] = test: Cytotoxic activity was determined in vitro in KB cell line culture at pH 7.4
Procedure, shortened: (§3)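 Using pH 7.4 medium (2.2 g NaHCO3/L) on cells plated a day earlier at 2×10^6/plate, with equilibration in 5% CO2. Compounds were applied for 2 h at 37°C in quadruplicate at 50–0.8 µg/mL (1:2; acetone ≤5%), followed by drug-free pH 7.4 medium until controls were confluent. Fixed and stained with crystal violet, dye eluted with ethanol/1% acetic acid, read at 550 nm. IC50 from curves, mean of four ± SD.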

KB [4] = test: Cytotoxic activity was determined in vitro in KB cell line culture at pH 6.8
Procedure, shortened: (§4)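 Cells at 2×10^6/plate were moved the next day into pH 6.8 medium (1.3 g NaHCO3/L; serum given 1 N HCl; 30 min 5% CO2). Treated 2 h at 37°C, quadruplicate, 50–0.8 µg/mL in 1:2 steps (acetone ≤5%), then grown in drug-free pH 7.4 medium to control confluence. Crystal violet stain eluted with ethanol/1% acetic acid before A550. IC50 from curves, mean of four assays ± SD.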

LXF-289 cell line [5] = test: Cytotoxic activity was determined in vitro in LXF-289 cell line culture at pH 6.8; procedure, shortened: as §2
LXF-289 cell line [6] = test: Cytotoxic activity was determined in vitro in LXF-289 cell line culture at pH 7.4; procedure, shortened: as §1
MCF7 [7] = test: Cytotoxic activity was determined in vitro in MCF-7 cell line culture at pH 6.8; procedure, shortened: as §4
SK-OV-3 [8] = test: Cytotoxic activity was determined in vitro in SK-OV-3 cell line culture at pH 6.8
Procedure, shortened: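 SK-OV-3 seeded at 1×10^6 cells/plate. Next day, placed in pH 6.8 medium (1.3 g NaHCO3/L, HCl-treated serum, 5% CO2). Given 2 h at 37°C, in quadruplicate, of 50–0.8 µg/mL (1:2; acetone ≤5%), then drug-free pH 7.4 medium until controls were confluent. Formaldehyde-fixed and crystal violet-stained, A550. IC50 from dose–response curves, mean of four assays ± SD.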

SK-MEL-25 [9] = test: Cytotoxic activity was determined in vitro in SK-MEL-25 cell line culture at pH 6.8; procedure, shortened: as §2
SK-MEL-25 [10] = test: Cytotoxic activity was determined in vitro in SK-MEL-25 cell line culture at pH 7.4; procedure, shortened: as §1
MCF7 [11] = test: Cytotoxic activity was determined in vitro in MCF-7 cell line culture at pH 7.4; procedure, shortened: as §3
SK-OV-3 [12] = test: Cytotoxic activity was determined in vitro in SK-OV-3 cell line culture at pH 7.4
Procedure, shortened: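 With 1×10^6 cells/plate seeded, medium was changed the next day to pH 7.4 (2.2 g NaHCO3/L) under 5% CO2. Cells were exposed 2 h at 37°C in quadruplicate to a 1:2 series of 50–0.8 µg/mL (acetone ≤5%), then given drug-free pH 7.4 medium until controls were confluent. Crystal violet read at 550 nm after formaldehyde fixation. IC50 from curves; mean of four assays ± SD.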

Substance: 2,6-diethoxy-1,3,5,7-tetrathia-4-platinaspiro[3.3]heptane
- pIC50 (Calu-6 [1]): 4.62
- pIC50 (Calu-6 [2]): 4.68
- pIC50 (KB [3]): 4.24
- pIC50 (KB [4]): 4.74
- pIC50 (LXF-289 cell line [5]): 4.35
- pIC50 (LXF-289 cell line [6]): 4.04
- pIC50 (MCF7 [7]): 4.92
- pIC50 (SK-OV-3 [8]): 4.07
- pIC50 (SK-MEL-25 [9]): 4.68
- pIC50 (SK-MEL-25 [10]): 4.25
- pIC50 (MCF7 [11]): 4.33
- pIC50 (SK-OV-3 [12]): 4.01

Substance: 2,6-bis(2-methylpropoxy)-1,3,5,7-tetrathia-4-platinaspiro[3.3]heptane
- pIC50 (Calu-6 [1]): 5.00
- pIC50 (Calu-6 [2]): 5.05
- pIC50 (KB [3]): 4.33
- pIC50 (KB [4]): 4.52
- pIC50 (LXF-289 cell line [5]): 4.72
- pIC50 (LXF-289 cell line [6]): 4.43
- pIC50 (MCF7 [7]): 4.57
- pIC50 (SK-OV-3 [8]): 4.49
- pIC50 (SK-MEL-25 [9]): 4.82
- pIC50 (SK-MEL-25 [10]): 4.68
- pIC50 (MCF7 [11]): 4.64
- pIC50 (SK-OV-3 [12]): 4.21

Substance: 2,6-bis(cyclopropylmethoxy)-1,3,5,7-tetrathia-4-platinaspiro[3.3]heptane
- pIC50 (Calu-6 [1]): 4.48
- pIC50 (Calu-6 [2]): 4.77
- pIC50 (KB [3]): 4.14
- pIC50 (KB [4]): 4.48
- pIC50 (LXF-289 cell line [5]): < 3.99
- pIC50 (LXF-289 cell line [6]): < 3.99
- pIC50 (MCF7 [7]): 4.02
- pIC50 (SK-OV-3 [8]): 4.02
- pIC50 (SK-MEL-25 [9]): 4.19
- pIC50 (SK-MEL-25 [10]): 4.07
- pIC50 (MCF7 [11]): 4.05
- pIC50 (SK-OV-3 [12]): 4.17

Substance: 2,6-bis(cyclohexyloxy)-1,3,5,7-tetrathia-4-platinaspiro[3.3]heptane
- pIC50 (Calu-6 [1]): 5.10
- pIC50 (Calu-6 [2]): 5.52
- pIC50 (KB [3]): 5.05
- pIC50 (KB [4]): 5.22
- pIC50 (LXF-289 cell line [5]): 5.22
- pIC50 (LXF-289 cell line [6]): 4.92
- pIC50 (MCF7 [7]): 5.30
- pIC50 (SK-OV-3 [8]): 5.05
- pIC50 (SK-MEL-25 [9]): 5.52
- pIC50 (SK-MEL-25 [10]): 5.10
- pIC50 (MCF7 [11]): 5.05
- pIC50 (SK-OV-3 [12]): 4.92

Substance: 2,6-dimethoxy-1,3,5,7-tetrathia-4-platinaspiro[3.3]heptane
- pIC50 (Calu-6 [1]): 4.68
- pIC50 (Calu-6 [2]): 4.96
- pIC50 (KB [3]): 4.31
- pIC50 (KB [4]): 4.70
- pIC50 (LXF-289 cell line [5]): 4.41
- pIC50 (LXF-289 cell line [6]): 3.99
- pIC50 (MCF7 [7]): 5.15
- pIC50 (SK-OV-3 [8]): 4.59
- pIC50 (SK-MEL-25 [9]): 4.85
- pIC50 (SK-MEL-25 [10]): 4.10
- pIC50 (MCF7 [11]): 4.72
- pIC50 (SK-OV-3 [12]): 4.33

Substance: 2,6-bis(2,2-dimethylpropoxy)-1,3,5,7-tetrathia-4-platinaspiro[3.3]heptane
- pIC50 (Calu-6 [1]): 4.57
- pIC50 (Calu-6 [2]): 4.60
- pIC50 (KB [3]): < 4.02
- pIC50 (KB [4]): < 4.02
- pIC50 (LXF-289 cell line [5]): 4.23
- pIC50 (LXF-289 cell line [6]): 4.12
- pIC50 (MCF7 [7]): 4.21
- pIC50 (SK-OV-3 [8]): < 4.07
- pIC50 (SK-MEL-25 [9]): 4.14
- pIC50 (SK-MEL-25 [10]): 4.08
- pIC50 (MCF7 [11]): < 4.07
- pIC50 (SK-OV-3 [12]): < 4.07

Substance: 2,6-bis(pentan-3-yloxy)-1,3,5,7-tetrathia-4-platinaspiro[3.3]heptane
- pIC50 (Calu-6 [1]): 5.30
- pIC50 (Calu-6 [2]): 5.52
- pIC50 (KB [3]): 5.30
- pIC50 (KB [4]): 5.40
- pIC50 (LXF-289 cell line [5]): 5.10
- pIC50 (LXF-289 cell line [6]): 5.00
- pIC50 (MCF7 [7]): 5.30
- pIC50 (SK-OV-3 [8]): 5.10
- pIC50 (SK-MEL-25 [9]): 5.30
- pIC50 (SK-MEL-25 [10]): 5.05
- pIC50 (MCF7 [11]): 5.22
- pIC50 (SK-OV-3 [12]): 5.30

Substance: 2,6-dibutoxy-1,3,5,7-tetrathia-4-platinaspiro[3.3]heptane
- pIC50 (Calu-6 [1]): 4.72
- pIC50 (Calu-6 [2]): 5.15
- pIC50 (KB [3]): 4.49
- pIC50 (KB [4]): 4.80
- pIC50 (LXF-289 cell line [5]): 4.62
- pIC50 (LXF-289 cell line [6]): 4.41
- pIC50 (MCF7 [7]): 5.15
- pIC50 (SK-OV-3 [8]): 4.48
- pIC50 (SK-MEL-25 [9]): 5.00
- pIC50 (SK-MEL-25 [10]): 4.66
- pIC50 (MCF7 [11]): 4.60
- pIC50 (SK-OV-3 [12]): 4.05

Substance: 2,6-bis(cyclopentyloxy)-1,3,5,7-tetrathia-4-platinaspiro[3.3]heptane
- pIC50 (Calu-6 [1]): 5.30
- pIC50 (Calu-6 [2]): 5.52
- pIC50 (KB [3]): 4.62
- pIC50 (KB [4]): 4.85
- pIC50 (LXF-289 cell line [5]): 4.43
- pIC50 (LXF-289 cell line [6]): 4.42
- pIC50 (MCF7 [7]): 5.30
- pIC50 (SK-OV-3 [8]): 4.77
- pIC50 (SK-MEL-25 [9]): 5.30
- pIC50 (SK-MEL-25 [10]): 5.05
- pIC50 (MCF7 [11]): 5.00
- pIC50 (SK-OV-3 [12]): 4.59

Substance: 2,6-dicyclobutoxy-1,3,5,7-tetrathia-4-platinaspiro[3.3]heptane
- pIC50 (Calu-6 [1]): 5.15
- pIC50 (Calu-6 [2]): 5.52
- pIC50 (KB [3]): 4.70
- pIC50 (KB [4]): 5.22
- pIC50 (LXF-289 cell line [5]): 4.43
- pIC50 (LXF-289 cell line [6]): 4.36
- pIC50 (MCF7 [7]): 4.96
- pIC50 (SK-OV-3 [8]): 4.77
- pIC50 (SK-MEL-25 [9]): 5.15
- pIC50 (SK-MEL-25 [10]): 4.92
- pIC50 (MCF7 [11]): 4.68
- pIC50 (SK-OV-3 [12]): 4.72
